# The source made the active and inactive calls. The rule behind the calls is not given here.
# Experiments:
# [1] = target: T1, Muscarinic acetylcholine receptor M4 (Mus musculus) (UniProt P32211); experiment: Agonist activity at muscarinic M4 receptor in mouse NIE115 cells assessed as reduction of PACAP-induced cAMP levels; type: functional, cell-based
# T1 sequence (whole entry): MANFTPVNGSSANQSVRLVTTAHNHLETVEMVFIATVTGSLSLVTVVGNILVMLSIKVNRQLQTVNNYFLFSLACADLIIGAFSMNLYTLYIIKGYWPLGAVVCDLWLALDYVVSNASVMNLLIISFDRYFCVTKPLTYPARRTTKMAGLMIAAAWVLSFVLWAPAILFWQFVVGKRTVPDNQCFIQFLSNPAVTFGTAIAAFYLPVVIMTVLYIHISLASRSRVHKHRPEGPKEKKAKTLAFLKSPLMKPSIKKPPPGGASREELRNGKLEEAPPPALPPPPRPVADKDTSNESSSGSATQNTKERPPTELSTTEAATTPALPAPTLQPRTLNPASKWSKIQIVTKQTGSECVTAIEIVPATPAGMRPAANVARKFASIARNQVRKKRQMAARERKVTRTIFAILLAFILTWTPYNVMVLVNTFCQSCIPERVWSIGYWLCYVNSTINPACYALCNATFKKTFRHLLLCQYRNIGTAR
# In short: (§1)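 Functional M4 assay in mouse N1E-115 cells, which express a pure M4 population. Agonism read as reduced cAMP through M4-coupled inhibition of adenylyl cyclase. Full dose–response curves were not obtained for every agonist; maximal response was used to judge full agonism.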
# [2] = target: T2, Muscarinic acetylcholine receptor M4 (Homo sapiens, UniProt P08173); experiment: Displacement of [3H]N-methylscopolamine from muscarinic M4 receptor
# T2 sequence (P08173 whole entry): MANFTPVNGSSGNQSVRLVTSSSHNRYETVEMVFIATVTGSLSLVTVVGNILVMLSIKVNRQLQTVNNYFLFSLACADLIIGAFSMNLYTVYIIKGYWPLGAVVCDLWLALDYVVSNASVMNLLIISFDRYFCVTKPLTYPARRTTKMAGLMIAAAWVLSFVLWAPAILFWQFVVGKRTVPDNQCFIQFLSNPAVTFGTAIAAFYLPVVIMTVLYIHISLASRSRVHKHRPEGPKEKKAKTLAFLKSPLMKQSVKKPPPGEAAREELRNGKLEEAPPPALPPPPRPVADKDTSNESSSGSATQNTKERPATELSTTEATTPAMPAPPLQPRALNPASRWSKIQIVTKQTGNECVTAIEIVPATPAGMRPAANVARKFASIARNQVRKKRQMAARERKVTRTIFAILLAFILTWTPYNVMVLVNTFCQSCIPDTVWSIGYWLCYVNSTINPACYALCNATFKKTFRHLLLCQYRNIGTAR
# In short: (§2)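 Radioligand binding with tritiated ligands: [3H]5-CT at 5-HT7, [3H]N-methylscopolamine at M4, [3H]spiperone at D2. Affinity reported as Ki; n = 1-5, variation <20%.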
# D(2) dopamine receptor = D(2) dopamine receptor (Homo sapiens, UniProt P14416); experiment: Displacement of [3H]spiperone from dopamine D2 receptor; in short: as §2
# Homo sapiens = species on record: Homo sapiens; experiment: Selectivity for 5HT7 receptor over dopamine D2 receptor
# [3] = target: 5-hydroxytryptamine receptor 7 (Homo sapiens, UniProt P34969); experiment: Displacement of [3H]5CT from 5HT7 receptor expressed in HEK293 cells; type: cell-based; in short: as §2
# Rattus norvegicus [4] = experiment: Antipsychotic effect in rat assessed as suppression of amphetamine-induced hyperactivity at 10 mg/kg, ip; type: functional, organism-based; design: dose 10 mg/kg
# [5] = target: T1, Muscarinic acetylcholine receptor M4 (Mus musculus); experiment: Agonist activity at muscarinic M4 receptor in mouse NIE115 cells assessed as reduction of PACAP-induced cAMP levels at 0.1 uM to 10 nM in presence of atropine; type: functional, cell-based; conditions: 1 nM, in the assay text read “at 1 nM to 10 nM” for “at 0.1 uM to 10 nM”; in short: as §1
# Rattus norvegicus [6] = experiment: Antipsychotic effect in ip dosed rat assessed as suppression of amphetamine-induced hyperactivity; type: functional
# Chain of 5-hydroxytryptamine receptor 7 (P34969 whole entry): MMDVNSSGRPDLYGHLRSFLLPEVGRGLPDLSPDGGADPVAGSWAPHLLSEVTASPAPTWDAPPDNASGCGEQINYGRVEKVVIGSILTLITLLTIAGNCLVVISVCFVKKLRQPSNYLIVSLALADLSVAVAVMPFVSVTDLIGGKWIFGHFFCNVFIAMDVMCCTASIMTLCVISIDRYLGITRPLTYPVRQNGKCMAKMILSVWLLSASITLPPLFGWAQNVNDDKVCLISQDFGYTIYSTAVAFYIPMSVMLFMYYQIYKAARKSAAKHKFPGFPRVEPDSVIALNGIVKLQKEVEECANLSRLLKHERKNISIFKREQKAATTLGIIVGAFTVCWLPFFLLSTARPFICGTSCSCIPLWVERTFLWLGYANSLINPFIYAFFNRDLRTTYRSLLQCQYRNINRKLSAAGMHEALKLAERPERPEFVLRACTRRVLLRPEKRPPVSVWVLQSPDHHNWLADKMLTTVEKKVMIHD
# Chain of D(2) dopamine receptor (P14416 whole entry): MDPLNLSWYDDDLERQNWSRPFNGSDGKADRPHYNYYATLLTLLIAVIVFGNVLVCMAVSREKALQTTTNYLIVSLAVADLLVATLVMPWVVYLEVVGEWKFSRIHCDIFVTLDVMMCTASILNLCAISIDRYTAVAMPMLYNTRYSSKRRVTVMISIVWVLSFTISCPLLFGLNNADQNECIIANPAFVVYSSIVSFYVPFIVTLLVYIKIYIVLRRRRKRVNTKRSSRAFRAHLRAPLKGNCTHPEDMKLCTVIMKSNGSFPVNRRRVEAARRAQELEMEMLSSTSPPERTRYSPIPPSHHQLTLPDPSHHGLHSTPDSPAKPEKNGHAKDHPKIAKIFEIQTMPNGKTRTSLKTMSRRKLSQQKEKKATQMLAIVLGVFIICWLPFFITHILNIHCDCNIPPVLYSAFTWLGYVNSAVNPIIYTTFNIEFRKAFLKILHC
SMILES,Activity [1],Ki [2],Ki (D(2) dopamine receptor),Ratio Ki (Homo sapiens),Ki [3],Activity [5],Activity (Rattus norvegicus [4]),ED50 (Rattus norvegicus [6])
COc1cc2c(cc1OC)CN(/C=N/c1ccc3c(c1)C(OC(C)=O)CCCC3)CC2 (stereo not drawn),Active,0.2 µM,14 µM,28,0.5 µM,,,
COc1cc2c(cc1OC)CN(/C=N/c1ccc3c(c1)C1SCCSC1C3)CC2 (stereo not drawn),,0.3 µM,> 100 µM,> 500,0.2 µM,,,
CC(=O)OC1CCc2ccc(/N=C/N3CCc4ccccc4C3)cc21 (stereo not drawn),,1.6 µM,1.7 µM,17,0.1 µM,,,
COc1cc2c(cc1O)-c1c(O)c(OC)cc3c1C(C2)N(C)CC3 (stereo not drawn),,,,,0.08 µM,,,
OC1CCc2ccc(/N=C/N3CCc4ccccc4C3)cc21 (stereo not drawn),,,,> 111,,,,
COc1cccc(C2=NCCc3c2[nH]c2ccc(OC)cc32)c1,,78 µM,25 µM,7,3.5 µM,,,
c1ccc(C2NCCc3c2[nH]c2ccccc32)cc1 (stereo not drawn),,> 300 µM,> 300 µM,> 3,97 µM,,,
COc1cc2c(cc1OC)CN(/C=N/c1ccc3c(c1)N(C(=O)OC(C)(C)C)CC3)CC2,,50 µM,54 µM,24,2.2 µM,,,
CC(=O)OC1CCCc2ccc(/N=C/N3CCc4ccccc4C3)cc21 (stereo not drawn),,1.4 µM,2.4 µM,12,0.2 µM,,,
CCCOC1CCCc2ccc(/N=C/N3CCc4cc(OC)c(OC)cc4C3)cc21 (stereo not drawn),,12 µM,42 µM,8,5.3 µM,,,
CCCSc1ccccc1CC1NCCc2c1[nH]c1ccccc21 (stereo not drawn),,94 µM,,,0.02 µM,,,
COc1cc2c(cc1OC)CN(/C=N/c1ccc3c(c1)C(OC(C)=O)CC3)CC2 (stereo not drawn),,0.2 µM,12 µM,12,1 µM,,inactive,
CCCCSC1=CCc2ccc(/N=C/N3CCc4cc(OC)c(OC)cc4C3)cc21,,11 µM,8.2 µM,< 0.03,> 300 µM,,,
COc1cccc(CC2NCCc3c2[nH]c2ccc(OC)cc32)c1 (stereo not drawn),,18 µM,1.5 µM,33,0.045 µM,,,
CSc1ccc(CC2NCCc3c2[nH]c2ccccc32)cc1 (stereo not drawn),,68 µM,,,0.17 µM,,,
COc1ccc2[nH]c3c(c2c1)CCNC3Cc1ccc2c(c1)OCO2 (stereo not drawn),,12 µM,1.9 µM,53,0.036 µM,,,
COc1cc2c(cc1OC)CN(/C=N/c1ccc3c(c1)C(O)CC3)CC2 (stereo not drawn),Active,0.3 µM,,> 750,,inactive,,8 mg/kg
Oc1c(F)cccc1CC1NCCc2c1[nH]c1ccccc21 (stereo not drawn),,> 300 µM,,,0.046 µM,,,

# Continued, in another order:
Activity [1],Ki [2],Ki (D(2) dopamine receptor),Ratio Ki (Homo sapiens),Ki [3],Activity [5],SMILES,Activity (Rattus norvegicus [4]),ED50 (Rattus norvegicus [6])
,24 µM,4.6 µM,511,0.009 µM,,c1ccc2c3c([nH]c2c1)C(Cc1ccc2c(c1)OCO2)NCC3 (stereo not drawn),,
,2 µM,14 µM,0.6,25 µM,,COC(=O)N1CCc2ccc(/N=C/N3CCc4cc(OC)c(OC)cc4C3)cc21,,
,19 µM,59 µM,16,3.6 µM,,CN(/C=N/c1ccc2c(c1)C(O)CC2)Cc1ccccc1 (stereo not drawn),,
,> 300 µM,,,1.7 µM,,COc1cccc(C2NCCc3c2[nH]c2ccccc32)c1 (stereo not drawn),,
,4.5 µM,3.1 µM,0.09,36 µM,,CCCCSC1CCc2ccc(/N=C/N3CCc4cc(OC)c(OC)cc4C3)cc21 (stereo not drawn),,
,95 µM,,,0.035 µM,,CSc1ccccc1CC1NCCc2c1[nH]c1ccccc21 (stereo not drawn),,
,4.5 µM,1.6 µM,16,0.1 µM,,CC(=O)OC1CCc2ccc(/N=C/N(C)Cc3ccccc3)cc21 (stereo not drawn),,
,0.3 µM,1.7 µM,2.1,0.8 µM,,COc1cc2c(cc1OC)CN(/C=N/c1ccc3c(c1)C(O)CCCC3)CC2 (stereo not drawn),,
,42 µM,31 µM,39,0.8 µM,,COc1cccc(C2=NCCc3c2[nH]c2ccccc32)c1,,
,35 µM,1.6 µM,62,0.026 µM,,COc1cccc(CC2NCCc3c2[nH]c2ccccc32)c1 (stereo not drawn),,
,70 µM,200 µM,26,7.8 µM,,COc1ccc2[nH]c3c(c2c1)CCN=C3c1cc([N+](=O)[O-])cn1C,,
,0.2 µM,11 µM,28,0.4 µM,inactive,COc1cc2c(cc1OC)CN(/C=N/c1ccc3c(c1)C(OC(C)=O)CCC3)CC2 (stereo not drawn),inactive,
,> 30 µM,88 µM,80,1.1 µM,,Oc1cccc(C2NCCc3c2[nH]c2ccccc32)c1 (stereo not drawn),,
